Data set [1] is described as follows: AUC (0 to 12 hrs) in HIV-seronegative healthy volunteers at 400 mg, po administered as single dose by LC-MS/MS in presence of albuminium, magnesium and simethicone-containg antacid. Further details: dose 400 mg, time < 12 hr, route oral. The data set is classed as ADME, organism-based. The note with it: human, plasma. The method in brief:
(§1)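 Randomized crossover in HIV-seronegative volunteers: after an 8-h overnight fast, a single observed oral 400 mg dose was given alone or with 30 ml aluminium/magnesium/simethicone antacid, with a 5- to 12-day washout between visits. Plasma was sampled at 0.5–48 h and assayed by LC/MS/MS (13C6 internal standard, linear 5–10,000 ng/ml). Noncompartmental AUC was computed by the linear-log trapezoidal rule and reported as a geometric mean.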

A short description of data set [2]: AUC (0 to infinity) in HIV-seronegative healthy volunteers at 400 mg, po administered as single dose by LC-MS/MS in presence of albuminium, magnesium and simethicone-containg antacid. More on the design: dose 400 mg, time infinity, route oral. The note with it: human, plasma. Type of data set: ADME, organism-based. The method, boiled down:
as §1

A short description of data set [3]: AUC (0 to 12 hrs) in HIV-seronegative healthy volunteers at 400 mg, po administered as single dose by LC-MS/MS. The note with it: human, plasma. The data set is classed as ADME, organism-based. Further details: dose 400 mg, time < 12 hr, route oral. The method in brief:
as §1

The subject of a further data set is Blood. Briefly: Ratio of drug level in HIV-seronegative healthy volunteers blood at 400 mg after 12 hrs, po administered as single dose in presence of albuminium, magnesium and simethicone-containg antacid to drug level in HIV-seronegative healthy volunteers blood at 400 mg after 12 hrs, po administered as single dose. Type of data set: ADME, organism-based. Conditions: human, in vivo. The method in brief: (§2)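 Randomized crossover in HIV-seronegative volunteers: after an 8-h fast, a single oral 400 mg RAL dose was given with or without 30 ml antacid (2.7 g Mg hydroxide, 3 g Al hydroxide gel, 240 mg simethicone), with a 5–12 day washout. Plasma was sampled 0.5–48 h and assayed by LC/MS/MS (LLOQ 5 ng/ml). Noncompartmental analysis; log-transformed geometric mean ratios with 90% CI; paired t tests.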

For data set [4], the system named is Homo sapiens. As to the kind of experiment: Ratio of AUC (0 to infinity) in HIV-infected patients at 400 mg, po treated after 2 hrs administration of 20 mg proton pump inhibitor omeprazole to AUC (0 to infinity) in HIV-infected patients at 400 mg, po. The note with it: in vivo. Type of data set: ADME, organism-based.
Data set [5] concerns Homo sapiens. As to the kind of experiment: Ratio of drug level in HIV-infected patients at 400 mg, po treated after 2 hrs administration of 20 mg proton pump inhibitor omeprazole after 12 hrs to drug level in HIV-infected patients at 400 mg, po after 12 hrs. The note with it: in vivo. Type of data set: ADME, organism-based.
Data set [6] relates to Homo sapiens. Briefly: Toxicity in HIV-seronegative healthy volunteers assessed as occurrence of mild headache at 400 mg, po administered as single dose in presence of 30 ml albuminium, magnesium and simethicone-containg antacid. Conditions: in vivo. The data set is classed as organism-based. The method, boiled down: (§3)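 Clinical adverse events were assessed during the two 12-h pharmacokinetic visits and at 24 and 48 h after a single oral 400 mg dose, given with or without 30 ml antacid. Events were graded with the 2004 Division of AIDS toxicity tables. Laboratory tests were run at screening and at 24 h post-dose.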

Data set [7] can be described thus: Drug level in HIV-seronegative healthy volunteers blood at 400 mg, po administered as single dose after 12 hrs by LC-MS/MS in presence of albuminium, magnesium and simethicone-containg antacid. The data set is classed as ADME, organism-based. The note with it: human, read-out: Drug uptake. The method in brief: (§4)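 Single fasted 400 mg oral dose was given alone or with 30 ml antacid in a crossover design with a 5- to 12-day washout. Fasting continued for 4 h post-dose. Plasma was assayed by LC/MS/MS (LLOQ 5 ng/ml). Cmax, Tmax and 12-h concentration were read visually from the profiles.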

Data set [8] can be described thus: AUC (0 to infinity) in HIV-seronegative healthy volunteers at 400 mg, po administered as single dose by LC-MS/MS. Conditions: human, plasma. More on the design: dose 400 mg, route oral, time infinity. The data set is classed as ADME, organism-based. The method, boiled down: as §1
For data set [9], the system named is Homo sapiens. As to the kind of experiment: Ratio of Cmax in HIV-infected patients at 400 mg, po treated after 2 hrs administration of 20 mg proton pump inhibitor omeprazole to Cmax in HIV-infected patients at 400 mg, po. The data set is classed as ADME, organism-based. The note with it: in vivo.
Data set [10] concerns Homo sapiens. As to the kind of experiment: Toxicity in HIV-seronegative healthy volunteers assessed as occurrence of mild headache at 400 mg, po administered as single dose. Conditions: in vivo. Type of data set: organism-based. The method, boiled down: as §3
Data set [11] in a line: Cmax in HIV-seronegative healthy volunteers at 400 mg, po administered as single dose by LC-MS/MS. The note with it: human, in vivo. More on the design: dose 400 mg, route oral. The data set is classed as ADME, organism-based. The method, boiled down:
as §4

For data set [12], the system named is Homo sapiens. As to the kind of experiment: Ratio of AUC (0 to infinity) in HIV-seronegative healthy volunteers at 400 mg, po administered as single dose in presence of albuminium, magnesium and simethicone-containg antacid to AUC (0 to 12 hrs) in HIV-seronegative healthy volunteers at 400 mg, po administered as single dose. The data set is classed as ADME, organism-based. Conditions: in vivo. The method, boiled down: as §2

Data set [13] in a line: Terminal half life in human at 400 mg BID. Type of data set: ADME, organism-based. Conditions: in vivo, read-out: beta t1/2 (converted).
The nature of data set [14]: Primary phase half life in human at 400 mg BID. Type of data set: ADME, organism-based. The note with it: in vivo, read-out: alphat1/2 (converted).
The nature of data set [15]: Cmax in HIV-seronegative healthy volunteers at 400 mg, po administered as single dose by LC-MS/MS in presence of albuminium, magnesium and simethicone-containg antacid. Further details: dose 400 mg, route oral. The note with it: human, in vivo. Type of data set: ADME, organism-based. The method in brief:
as §4

Data set [16] deals with Homo sapiens. As to the kind of experiment: Ratio of AUC (0 to 12 hrs) in HIV-seronegative healthy volunteers at 400 mg, po administered as single dose in presence of albuminium, magnesium and simethicone-containg antacid to AUC (0 to 12 hrs) in HIV-seronegative healthy volunteers at 400 mg, po administered as single dose. The note with it: in vivo. Type of data set: ADME, organism-based. The method, boiled down: as §2

Data set [17] is described as follows: Tmax in HIV-seronegative healthy volunteers at 400 mg, po administered as single dose by LC-MS/MS in presence of albuminium, magnesium and simethicone-containg antacid. Conditions: human, in vivo. The data set is classed as ADME, organism-based. The method, boiled down: as §4
Data set [18] deals with Homo sapiens. As to the kind of experiment: Ratio of Cmax in HIV-seronegative healthy volunteers at 400 mg, po administered as single dose in presence of albuminium, magnesium and simethicone-containg antacid to Cmax in HIV-seronegative healthy volunteers at 400 mg, po administered as single dose. Type of data set: ADME, organism-based. The note with it: in vivo. The method, boiled down:
as §2

The nature of data set [19]: Drug level in HIV-seronegative healthy volunteers blood at 400 mg, po administered as single dose after 12 hrs by LC-MS/MS. Type of data set: ADME, organism-based. The note with it: human, read-out: Drug uptake. The method, boiled down: as §4
Data set [20] can be described thus: Tmax in HIV-seronegative healthy volunteers at 400 mg, po administered as single dose by LC-MS/MS. Type of data set: ADME, organism-based. Conditions: human, in vivo. The method in brief: as §4

As usually defined, the AUC(0-t) is exposure summed from dosing to a finite time, without extrapolation to infinity. For orientation: AUC(0-inf) means the area under the concentration-time curve extrapolated to infinity. In general, Cmax refers to the peak of the concentration-time curve. The term Tmax denotes the time at which the peak concentration occurs. For `Cc1nnc(C(=O)NC(C)(C)c2nc(C(=O)NCc3ccc(F)cc3)c(O)c(=O)n2C)o1` [RALTEGRAVIR], the AUC(0-t) at 12 h in data set [1] came out at 3300 ng·h/mL; in data set [3] it was 3040 ng·h/mL. Further, the total exposure AUC(0-inf) in [2] is 3420 ng·h/mL; in data set [8], 3540 ng·h/mL. For the same molecule, the Ratio in the data set on Blood was 0.33; in the data set on Homo sapiens [4], 3; with Homo sapiens [5] it was 1.5; with Homo sapiens [9] it was 4; in the data set with Homo sapiens [12], 0.96; with Homo sapiens [16], 1.08. In addition, the Ratio in the data set on Homo sapiens [18] came out at 1.53. The results for the Activity in the data set with Homo sapiens [6] and with Homo sapiens [10] were 42% and 25%, respectively. For the same molecule, the concentration at 12 h in data set [7] was 13 ng/mL; in [19] it was 37 ng/mL. The Cmax in [11] was found to be 945 ng/mL; in data set [15], 1440 ng/mL. Besides, the half-life in [13] is 9 h; in data set [14] it was 1 h. Besides, the figures for the Tmax in data set [17] and in data set [20] were 1 h and 3 h, respectively.

(Values after ChEMBL document CHEMBL1687816, “Effect of antacids on the pharmacokinetics of raltegravir in human immunodeficiency virus-seronegative volunteers” (Antimicrob Agents Chemother, 2010).)
